Experimental data taken from ChEMBL document CHEMBL3046847, “Synthesis and in vitro antiproliferative activity of novel 12(H)-quino[3,4-b][1,4]benzothiazine derivatives” (Med Chem Res, 2013).
Values after ≈ are worked out from the molar mass of the structure shown.

Key:
SNB-19 = test: Cytotoxicity against Homo sapiens (human) SNB19 cells assessed as cell viability after 72 hr by WST-1 assay; assay type: functional, cell-based
Procedure, shortened: (§1)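 Cells grown in D-MEM with 12 % FCS, streptomycin and penicillin at 37 °C, 5 % CO2, seeded at 1×10^4 cells/well. Exposed to compounds at 0–100 μg/ml for 72 h, then incubated with WST-1 for 2 h. Absorbance was read at 450 nm against a background control. Values are means of at least two independent experiments run in triplicate.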

C32 = test: Cytotoxicity against Homo sapiens (human) C32 cells assessed as cell viability after 72 hr by WST-1 assay; assay type: functional, cell-based; procedure, shortened: as §1
[1] = Homo sapiens, SNB-19, 72 h, read-out: IC50
[2] = Homo sapiens, C32, 72 h, read-out: IC50

In the case of `Fc1ccc2c(c1)Sc1cnc3ccccc3c1N2CCN1CCCCC1`, the IC50 (SNB-19; [1]) is reported as 12.4 µg/mL (≈ 32.7 µM) and the IC50 (C32; [2]) is reported as 7 µg/mL (≈ 18.4 µM).

`c1ccc2c(c1)Nc1c(cnc3ccccc13)S2` showed an IC50 (SNB-19; [1]) of 9.6 µg/mL (≈ 38.3 µM) and an IC50 (C32; [2]) of 8.9 µg/mL (≈ 35.6 µM).

With `c1cnc2c(c1)N(CCN1CCCCC1)c1c(cnc3ccccc13)S2` the IC50 (SNB-19; [1]) was 7.3 µg/mL (≈ 20.1 µM) and the IC50 (C32; [2]) was 7.9 µg/mL (≈ 21.8 µM).

In the case of `Cc1ccc2c(c1)Sc1cnc3ccccc3c1N2`, the IC50 (SNB-19; snb-19) is reported as “Not Active” and the IC50 (C32; [2]) is reported as 8.7 µg/mL (≈ 32.9 µM).

`c1cnc2c(c1)Nc1c(cnc3ccccc13)S2` was tested, and the IC50 (SNB-19; [1]) was 10.2 µg/mL (≈ 40.6 µM) and the IC50 (C32; [2]) was 8.7 µg/mL (≈ 34.6 µM).

In the case of `Clc1ccc2c(c1)Sc1cnc3ccccc3c1N2`, the IC50 (SNB-19; snb-19) is reported as “Not Active” and the IC50 (C32; [2]) is reported as 7.8 µg/mL (≈ 27.4 µM).

`Cc1cccc2c1Nc1c(cnc3ccccc13)S2` was tested, and the IC50 (SNB-19; snb-19) was “Not Active” and the IC50 (C32; c32) was “Not Active”.

With `Cc1ccc2c(c1)Sc1cnc3ccccc3c1N2CCN1CCCCC1` the IC50 (SNB-19; [1]) was 6.6 µg/mL (≈ 17.6 µM) and the IC50 (C32; [2]) was 6.9 µg/mL (≈ 18.4 µM).

In the case of `c1ccc2c(c1)Sc1cnc3ccccc3c1N2CCN1CCCCC1`, the IC50 (SNB-19; [1]) is reported as 6.7 µg/mL (≈ 18.5 µM) and the IC50 (C32; [2]) is reported as 5.6 µg/mL (≈ 15.5 µM).

For `Fc1ccc2c(c1)Sc1cnc3ccccc3c1N2`, the IC50 (SNB-19; snb-19) was “Not Active” and the IC50 (C32; [2]) was 9.4 µg/mL (≈ 35 µM).

In the case of `Brc1ccc2c(c1)Sc1cnc3ccccc3c1N2`, the IC50 (SNB-19; snb-19) is reported as “Not Active” and the IC50 (C32; [2]) is reported as 8.6 µg/mL (≈ 26.1 µM).

`CN(C)CCCN1c2cccnc2Sc2cnc3ccccc3c21` gave an IC50 (SNB-19; [1]) of 8.2 µg/mL (≈ 24.4 µM) and an IC50 (C32; [2]) of 6.5 µg/mL (≈ 19.3 µM).
